Laboratory results from ChEMBL document CHEMBL1138813, “Synthesis and antiviral activity of 3-formyl- and 3-cyano-2,5,6-trichloroindole nucleoside derivatives” (J Med Chem, 2004).

How the values were obtained:
HFF [1] = assay: Inhibitory concentration required against human cytomegalovirus (HCMV) expressed in HFF cells was determined by plaque reduction assay; type: functional, cell-based
In short: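 HFF cells in 24-well dishes infected with about 100 pfu/cm² of HCMV Towne strain. After adsorption, compound (10 mg/mL DMSO stock diluted in medium) added to duplicate wells at four to eight concentrations. Incubated 7–10 days at 37 °C, then fixed and crystal violet stained; plaques counted microscopically. % plaque reduction vs drug-free wells; IC50 by log-linear regression. GCV as positive control.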

HFF [2] = assay: Cytotoxicity produced in stationary HFF cells was determined by microscopic inspection of uninfected cells; type: functional, cell-based; conditions: Homo sapiens
In short: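 Stationary HFF cells in MEM with 10% fetal bovine serum, in plaque-assay plates. Visual cytotoxicity scored microscopically in duplicate wells on cells not affected by virus, at the time of HCMV plaque enumeration (after 7–10 days at 37 °C). IC50 from linear portion of regression of % inhibition against log10 drug concentration.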

[3] = Cytotoxicity against KB cells was determined by crystal violet staining and spectrophotometric quantitation of dye eluted from stained cells; type: functional, cell-based; conditions: Homo sapiens
In short: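 KB cells seeded at 3000–5000 per well, incubated overnight at 37 °C, then compound added in quadruplicate at six to eight concentrations. After 48 h at 37 °C in CO₂ (two population doublings), cells were fixed in 95% ethanol and stained with 0.1% crystal violet. Dye eluted with acidified ethanol, read at 570 nm. IC50 from linear regression of % inhibition vs log10 concentration.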

[4] = Inhibitory concentration required against herpes simplex virus type-1 (HSV-1) expressed in BSC-1 cells was determined by ELISA assay; type: functional, cell-based, Cercopithecidae
In short: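 BSC-1 cells, 10 000 per well in MEM(E) plus 10% calf serum, incubated overnight at 37 °C. Drug added in quadruplicate with HSV-1 KOS strain at 100 pfu/well, then 3 days at 37 °C. […] Acyclovir as positive control.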

SMILES	IC50 (HFF [1])	IC50 (HFF [2])	IC50 [3]	IC50 [4]
CN(C)/N=C/c1c(Cl)n(C2O[C@H](CO)[C@@H](O)C2O)c2cc(Cl)c(Cl)cc12 (single isomer, unassigned)	0.27 µM	32 µM	70 µM	15 µM
N/C(=N\O)c1c(Br)n(C2O[C@H](CO)[C@@H](O)C2O)c2cc(Cl)c(Cl)cc12 (single isomer, unassigned)	0.41 µM	> 100 µM	35 µM	> 100 µM
O=Cc1c(Cl)n(C2O[C@H](CO)[C@@H](O)C2O)c2cc(Cl)c(Cl)cc12 (single isomer, unassigned)	0.23 µM	–	45 µM	40 µM
OC[C@H]1O[C@@H](n2c(Br)nc3cc(Cl)c(Cl)cc32)C(O)[C@@H]1O (single isomer, unassigned)	–	–	> 100 µM	130 µM
N#Cc1c(Cl)n(C2O[C@H](CO)[C@@H](O)C2O)c2cc(Cl)c(Cl)cc12 (single isomer, unassigned)	0.55 µM	–	65 µM	15 µM
N/C(=N\O)c1c(Cl)n(C2O[C@H](CO)[C@@H](O)C2O)c2cc(Cl)c(Cl)cc12 (single isomer, unassigned)	0.3 µM	100 µM	> 100 µM	70 µM
OC[C@H]1O[C@@H](n2c(Cl)nc3cc(Cl)c(Cl)cc32)C(O)[C@@H]1O (single isomer, unassigned)	–	–	210 µM	102 µM
COC(=O)N/N=C/c1c(Cl)n(C2O[C@H](CO)[C@@H](O)[C@H]2O)c2cc(Cl)c(Cl)cc12 (some centres not stated)	1.7 µM	32 µM	20 µM	30 µM
NC(=O)c1c(Cl)n(C2O[C@H](CO)[C@@H](O)C2O)c2cc(Cl)c(Cl)cc12 (single isomer, unassigned)	2 µM	45 µM	45 µM	40 µM
OC[C@H]1OC(n2c(Cl)c(/C=N/O)c3cc(Cl)c(Cl)cc32)C(O)[C@@H]1O (single isomer, unassigned)	3.9 µM	20 µM	25 µM	5 µM
NC(=O)N/N=C/c1c(Cl)n(C2O[C@H](CO)[C@@H](O)[C@H]2O)c2cc(Cl)c(Cl)cc12 (some centres not stated)	3 µM	100 µM	> 100 µM	> 100 µM
CO/N=C/c1c(Cl)n(C2O[C@H](CO)[C@@H](O)C2O)c2cc(Cl)c(Cl)cc12 (single isomer, unassigned)	40 µM	32 µM	70 µM	15 µM
CC(=O)N/N=C/c1c(Cl)n(C2O[C@H](CO)[C@@H](O)C2O)c2cc(Cl)c(Cl)cc12 (single isomer, unassigned)	1.7 µM	32 µM	9 µM	30 µM
Nc1nc2c(ncn2COC(CO)CO)c(=O)[nH]1 [GANCICLOVIR]	–	> 100 µM	> 100 µM	3.5 µM
N/C(S)=N/N=C/c1c(Cl)n(C2O[C@H](CO)[C@@H](O)[C@H]2O)c2cc(Cl)c(Cl)cc12 (some centres not stated)	2.2 µM	100 µM	65 µM	> 100 µM
COC(=N)c1c(Cl)n(C2O[C@H](CO)[C@@H](O)C2O)c2cc(Cl)c(Cl)cc12 (single isomer, unassigned)	0.36 µM	100 µM	50 µM	70 µM
